Source: PubChem BioAssay AID588478 (ICCB-Longwood Screening Facility, Harvard Medical School, 2011)
“And” between values parts separate entries of the source, which are not always exact repeats. Equal entries are not always repeated. Among all 330,000 compounds or so, about 1,100 (0.33%) were called active.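 How the source made its calls: active means mean inhibition over replicate wells above about 20% (limit read from the data); inactive means the rest.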 For the sample, actives were picked, then their nearest neighbours and some compounds at random.

What follows are compounds tested against Ubiquitin carboxyl-terminal hydrolase isozyme L5 (Homo sapiens) (UniProt Q9Y5K5) (assay: proteasome-bound UCH37 DUB activity blockers – biochemical, Ub-AMC cleavage, fluorescence, primary screen (AID 588478;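 further: 0% = compound-free wells with enzyme and 100% = wells lacking proteasome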)). Conditions: purified proteasome/UCH37, Ub-AMC cleavage fluorescence; stronger effect = higher value; concentration not given here.
Sequence of Ubiquitin carboxyl-terminal hydrolase isozyme L5 (Homo sapiens) (Q9Y5K5 whole entry, looked up): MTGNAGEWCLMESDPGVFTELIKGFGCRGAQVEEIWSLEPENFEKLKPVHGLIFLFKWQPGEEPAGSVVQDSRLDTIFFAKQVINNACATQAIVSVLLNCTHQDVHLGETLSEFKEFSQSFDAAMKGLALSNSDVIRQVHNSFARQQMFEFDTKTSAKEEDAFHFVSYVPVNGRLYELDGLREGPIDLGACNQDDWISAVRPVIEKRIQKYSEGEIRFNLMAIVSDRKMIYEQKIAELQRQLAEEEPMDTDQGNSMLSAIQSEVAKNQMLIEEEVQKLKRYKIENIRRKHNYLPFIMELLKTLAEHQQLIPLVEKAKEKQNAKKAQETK
Procedure, shortened: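 Material: human UCH37 enzyme supplied as purified proteasome complex / Amount: 0.15 nM proteasome as dispensed / Buffer or medium: pH 7.4 Tris-HCl (50 mM) with ovalbumin, ATP-MgCl2, DTT / Times: preincubation 30 min, reaction 25 min, room temperature / Technique: AMC fluorescence from Ub-AMC cleavage, excitation 355 nm, emission 460 nm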

inhibition, inactive:
Cc1nnsc1C(=O)NN=Cc1ccccc1Cl 2.87%, Oc1ccc(C=NNc2cccc3cccnc23)c(O)c1 1.33%, COc1cc(C=Nn2c(C)nc3ccccc3c2=O)ccc1O 12.2%, CC(=O)OC[C@H]1O[C@@H](ON=C[C@@H](C)[C@H](OCc2ccccc2)C(C)C)[C@H](OC(C)=O)[C@@H](OC(C)=O)[C@@H]1OC(C)=O 1.03%, Cc1cc(Nc2ccc(C(=O)N3CCCCC3)cc2)c2cccc(C)c2n1 7.53%, CCOC(=O)c1cccc(NC(=O)CCn2nnc3ccccc32)c1 0.741%, COc1cccc(C=NNC(=S)NC2CC3CCC2C3)c1OC (configuration not stated) 2.43%, CCOC(=O)CNC(=O)N1c2ccccc2Sc2ccccc21 5.96%, COC(=O)Cc1cc(=O)[nH]c(N=C(N)Nc2ccc(C)cc2C)n1 -0.633%, COc1cc(C(C(=O)NC2CCCC2)N(C(=O)c2ccco2)c2ccccc2C(C)=O)cc(OC)c1OC (configuration not stated) 4.15%, CCCS(=O)(=O)N1CCC(C(=O)NCCCN(C)Cc2ccccc2)CC1 -3.1%, C[n+]1cn(N=Cc2ccccc2)c2ccccc21 0.369%, S=c1[nH]nc(-c2ccccc2)n1N=Cc1ccc(-c2ccccc2Cl)o1 5.56%, O=C(NC1CCCCC1)c1ccc(-c2ccc(Cl)cc2)o1 1.6%, COC(=O)[C@H](Cc1ccccc1)NC(=O)[C@@H]1C[C@H]1[C@@H](NC(=O)OCc1ccccc1)c1ccccc1 1.36%, C#CCOCCOCCOCCNc1nc(N2CCN(C(=O)[C@H](CCCN=C(N)N)n3cc(C(N)[C@@H](C)CC)nn3)CC2)nc(N2CCN(C(=O)[C@H](CO)n3cc([C@@H](N)C(C)C)nn3)CC2)n1 (some centres not stated) 3.95%, Cc1nn(-c2ccccc2)c(Cl)c1C=NO 1.54%, Cc1cccc(C(=O)ON=C(c2ccccc2)c2ccncc2)c1 3.58%, Cc1ccc(NC(=O)N2CCC(c3nc4c(nnn4Cc4c(F)cccc4Cl)c(=O)[nH]3)CC2)cc1 1.34%, CC(=NNC(=S)NC(C)C)c1ccc(Cl)s1 8.08%, C=CCn1c(=C(C#N)c2nnc3n2CCCCC3)sc(=Cc2ccc(Cl)cc2)c1=O 8.49%, CC(C)[C@H](NC(=O)OCc1ccccc1)C(=O)OCc1ccccc1 0.329%, C/C(C=NNC(=O)c1ccc2nc[nH]c2c1)=C/c1ccccc1 5.71%, COc1ccc(OCC(=O)NN=C(C)CC(=O)Nc2ccc(OC)cc2[N+](=O)[O-])cc1 5.56%, COc1ccc(NC(=O)ON=Cc2ccccc2)cc1 2.45%, CC(=NNc1cc(N2CCOCC2)ncn1)c1ccccc1 2.94%, Oc1ccc(C=NNC2=NCCCCC2)c(O)c1 -24.8%, Cn1c(=O)n(C)c2cc(C=Nn3cnnc3)ccc21 -35.7%, COc1ccc(CCNC(=O)CSc2nc(C)nc3c2oc2ccccc23)cc1OC 1.13%, N#Cc1ccc(OCC(=O)NN=C2CC(c3ccccc3)Oc3ccccc32)cc1 (configuration not stated) 6.87%, O=C(O)c1cc(NN=Cc2ccncc2)ccc1Cl 14.4%, CON=C(C(=O)N[C@@H]1C(=O)N2C(C(=O)O)=C(COC(C)=O)CS[C@H]12)c1csc(N)n1 2.25% and 5.96%, COc1cccc(C=NNc2cc(-n3nc(C)cc3-c3ccccc3)ncn2)c1O 3.24%, O=C(NN=Cc1cccnc1)c1cccc(N2CCCC2=O)c1 2.39%, Cc1cc(Nc2ccc(N3CCOCC3)cc2)c2cccc(C)c2n1 9.4%, O=C(NC1CCCC1)C(c1ccco1)N(C(=O)c1ccco1)c1ccc(F)cc1 (configuration not stated) 1.87%, O=c1[nH]c(CSc2ccccc2)nc2c1oc1ccccc12 3.26%, CCCCCCCNC(=O)C1(CC2CC(c3cccc(Br)c3)=NO2)CCN(C(=O)c2cc(OCC)c(OCC)c(OCC)c2)CC1 (configuration not stated) 3.99%, CCN1C[C@@H]2[C@@H]3C(=O)N(Cc4ccccc4)C(=O)[C@@H]3[C@](Cc3ccccc3)(C(=O)OC)N2C1=NC1CCCCC1 -0.224%, CC(C)(C)OC(=O)NCCC(=O)NN=Cc1ccc2nccnc2c1 3.74%, O=C(Cc1cccs1)NN=Cc1ccc(O)cc1 1.44%, CCCOc1ccc(-c2c(C(=O)NN=Cc3ccccc3)nnn2-c2nonc2N)cc1 5.85%, Nc1nnnn1N=Cc1cc(Cl)ccc1O -10.7%, COc1ccc(C(C)=NNC(=O)CN(c2ccc(OC)cc2)S(=O)(=O)c2ccccc2)cc1 3.13%, COc1ccccc1/C=C/C=NN1CCN(Cc2ccc(Cl)cc2)CC1 5.57%, N#C/C(=C\c1ccc(O)c(O)c1)C(=O)NCc1ccccc1 4.82%, O=C(NN=Cc1ccco1)c1cc(=O)[nH]c2ccccc12 7.58%, O=C(NN=C(c1ccccc1)c1cccnc1)c1ccc(O)cc1 4.07%, COc1ccc(/C(O)=C2/C(=O)C(=O)N(CCCN(C)C)C2c2ccccc2)cc1OC (configuration not stated) 8.49%, CCOC(=O)N1CCN(C(=O)Cc2ccc(-n3c(=S)[nH]c4ccccc4c3=O)cc2)CC1 2.68%, COc1ccc(CNC(=O)C2(CC3CC(c4ccccc4)=NO3)CCN(C(=O)c3cccc(O)c3)CC2)cc1 (configuration not stated) 4.4%, O=C(CN1C(=O)c2ccccc2S1(=O)=O)NC1CCCCC1 0.614%, COc1nc(N(C)C)nc(N2CC(=O)N(CCNS(=O)(=O)c3ccc(C)cc3)C2=N)n1 -1.6%, COc1ccc2ccccc2c1C=NNC(=S)Nc1cc(S(=O)(=O)N2CCOCC2)ccc1N1CCOCC1 -8.36%, COc1ccc(S(=O)(=O)NCCCc2ccccc2)cc1 4.02%, COc1ccc2c(c1)c(C(=O)NN=Cc1ccc(Br)cc1)c(C)n2C 2.61%, O=[N+]([O-])c1ccc(N(CCO)Cc2ccccc2)c([N+](=O)[O-])c1 6.59%, N#CC(=NNc1cc(Cl)cc(Cl)c1)c1nnc2n1CCCCC2 3.3%, CC(C)(C)OC(=O)CNC(=O)c1[nH]cnc1C(=O)N[C@@H](Cc1ccccc1)C(=O)OCc1ccccc1 0.224%, O=C(CN(Cc1ccccc1)S(=O)(=O)c1ccc2c(c1)OCCO2)NN=Cc1cccc(Br)c1 0.583%, CC(C)NC(=O)CC(=O)NN=Cc1ccccc1F 4.78%, CCOC(=O)N1CCN(C(=O)C(C)NC(=O)c2ccco2)CC1 (configuration not stated) 1.14%, Cc1cccc(OCC(=O)NN=C/C=C/c2ccc3c(c2)OCO3)c1C -10.5%, CCOc1cc(C=NNC(=O)C(=O)N2CCCC2)ccc1O 7.79%, COc1cccc(/C=C/C(=O)OCC(=O)N2CCN(c3ccccc3)CC2)c1 -11.1%, Cc1[nH]c2ccccc2c1C=NNC(=O)CCC(=O)NCc1ccccc1 2.82%, Cc1ccc(C=NNC(=O)c2cc([N+](=O)[O-])cc([N+](=O)[O-])c2)o1 5.25%, N#C/C(=C/c1ccc(N2CCCCC2)o1)C(=O)NCCc1c[nH]c2ccccc12 11.5%, CCOc1ccccc1C=c1sc2nc(-c3ccco3)nn2c1=O 3.89%, O=C(O)c1ccc2c(c1)C(=O)N(c1ccc(/C=C/C(=O)c3ccccc3)cc1)C2=O 8.59%, COC(=O)c1ccc(-c2ccc(C=NN3C(=O)C4C5C=CC(CC5)C4C3=O)o2)cc1 (configuration not stated) -1.63%, Cc1ccc(C=NNC(=O)CNC(=O)COc2ccccc2)o1 6.97%, Cc1cccc(-c2cc(C(=O)NN=Cc3cccnc3)c3ccccc3n2)c1 1.54%, COCc1c(C)cc(C)c(C=NO)c1C 3.47%

inhibition, active:
Oc1ccc(N=Nc2nccs2)c(O)c1 24.4%, O=C(O)c1cc(C(=O)O)cc(-c2ccc(C=c3sc4nc5ccccc5n4c3=O)o2)c1 22.2%, c1coc(-c2nc3nc4ccccc4n3nc2-c2ccco2)c1 25.1%, Nc1c(Cl)cc(-c2csc(N3CCCC3c3nc4cc(Cl)c(Cl)cc4n3CCOCCO)n2)cc1Cl (configuration not stated) 28%, COC1(C2=NCCN2)COc2ccccc2O1 (configuration not stated) 22.9%, N#C/C(=C/c1ccc(N2CCOCC2)o1)C(=O)N1CCOCC1 33.4%, CC1CCCN(C(=O)c2ccc3c(c2)C(=O)N(CCC2=CCCCC2)C3=O)C1 (configuration not stated) 39.5%, Cc1cnc(NC(=O)C2CCCC2)s1 31%, CCN(CC)C(=O)c1nc[nH]c1C(=O)N(C)Cc1ccccc1 26.1%, O=C(c1ccccc1)N1CCC(CC2CC(c3ccc(Cl)cc3)=NO2)(C(=O)NCC2CCCCC2)CC1 (configuration not stated) 22.5%, CC(=O)N1C(=O)/C(=C2\SC(=S)N(NC(=O)c3ccc(O)cc3)C2=O)c2ccccc21 40.9%, CC(OC(=O)c1c(F)cccc1F)C(=O)NCCC1=CCCCC1 (configuration not stated) 29%, O=C(N[C@@H](Cc1ccccc1)C(=O)OCc1ccccc1)c1nc[nH]c1C(=O)N[C@@H](Cc1ccccc1)C(=O)OCc1ccccc1 31.8%, CCN(CC)CCCC(C)n1c2nc(=O)[nH]c(=O)c-2nc2cc(Cl)ccc21 (configuration not stated) 76%, Cc1cc(N2C(=O)C(=O)/C(=C(/O)c3ccccc3)C2c2cccc(Br)c2)no1 (configuration not stated) 21.7%, Cc1ccc(Nc2cc(C)nc3c(C)ccc([N+](=O)[O-])c23)cc1 42.3%, CCN1C[C@@H]2[C@@H]3C(=O)N(Cc4ccccc4)C(=O)[C@@H]3[C@](C)(C1=O)N2C(=O)c1ccc(C(C)(C)C)cc1 28.4%, CN(C)c1ccc(C=NNC(=O)c2nonc2N)cc1[N+](=O)[O-] 20.3%
